Experiment: Toxicity liver stage against HepG2, at 10uM
Type: cell-based
Design: test concentration 10 uM, cell line HepG2-A16-CD81EGFP
Conditions: human, HepG2-A16-CD81EGFP cells; read-out: INHIBITION
How it was run: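 Uninfected HepG2-A16-CD81EGFP cells, 3 × 10^3 per well, 1536-well, plated on prespotted compound at 10 μM final, parasite-free screening media added to match infected plates; puromycin 10 μM positive, DMSO 0.5% negative; run in parallel with 48 h PbLuc assay at 37 °C, 5% CO2; viability by CellTiter-Glo luminescence, normalized to controls.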

Structure (SMILES)	cytotoxicity at 10 µM [%]
CC[C@H](C)[C@H](NC(=O)c1ccc(-n2cnnn2)cc1)C(=O)OC	9.09
Cc1cnc2n(c1=O)C(CC(=O)NCc1ccc(Cl)cc1)CS2 (stereo unspecified)	-5.55
O=C(c1ccco1)N(CC(F)(F)F)C1CCOCC1	-12.3
Cn1cc(-c2nc(C3CCN(CC4CC4)CC3)cc3c2ncn3C)cn1	-1.86
CN1CCCC[C@@H]2[C@H]1[C@@H](c1ccccc1)CCN2S(=O)(=O)N1CCCC1	-1.03
CC(C)C(=O)N1CCC(n2nc(-c3ccco3)ccc2=O)CC1	-2.44
Cc1nc2cc(C3CCN(Cc4ccccc4F)C3)nn2c(O)c1C (stereo unspecified)	5.52
CC(C)(C)n1ncc(NCc2ccccc2)c(Cl)c1=O	55.8
Cn1cnc2c1CCN(c1ccnc(-c3ccccc3)n1)C2	7.51
CN1CCC(N(Cc2ccco2)S(=O)(=O)c2ccc(Br)cc2Cl)CC1	-12.8
CC(=O)N1CCc2ccccc2C1CC(=O)NCc1nnc(C)o1 (stereo unspecified)	5.8
COC(=O)CN(C(=O)c1cc(C)c(F)cc1F)c1cccc(C)n1	6.9
CC(=O)c1cccc(NC(=O)N(CC(F)F)C2CC2)c1	2.08
Cc1ccc(C(C)(C)CNC(=O)NC(C)Cn2cncn2)cc1 (stereo unspecified)	3.09
CCS(=O)(=O)Cc1nnnn1-c1ccccc1	2.7
CCc1nc(C2NC3(CCCC3)C(=O)N2CC2CC2)cs1 (stereo unspecified)	-1.09
C=C(C)CN1CCCC1c1nc(Cc2ccc(F)cc2)no1 (stereo unspecified)	-4.9
CCc1noc(C(C)N2CCN(c3ncnc4sccc34)CC2)n1 (stereo unspecified)	56.3
CCc1noc(CS(=O)(=O)Cc2ccccc2C)n1	16.8
COC1CCN(C(=O)C2CC(=O)N(c3ccccc3Br)C2)CC1 (stereo unspecified)	-3.57
O=C(CCCn1cncn1)NC1(c2ccc(Cl)cc2)CCC1	6.66
CN(C)C(=O)c1cc(S(=O)(=O)N2CCCC2Cn2ccnc2)cn1C (stereo unspecified)	12.2
Cc1ccc(C(N)c2cccs2)cc1 (stereo unspecified)	-0.367

Structure (SMILES)	cytotoxicity at 10 µM [%]
COc1ncc(Cl)c(NCc2ccc([S+](C)[O-])cc2)n1 (stereo unspecified)	-4.18
CCCNC(=O)CN1CCOC(CC)C1 (stereo unspecified)	2.98
CC(C)c1nsc(N2CCCOCC2)n1	-7.86
COc1cccc(CN(C)C(=O)c2ccc(NC(C)=O)s2)c1OC	0.23
CNC(=O)c1ccc(OC)c(NCc2ncc(-c3cccs3)o2)c1	14
Fc1ccc(OCCNC2CCN(Cc3ccncc3)CC2)c(F)c1	-11.1
O=C(CC1CC1)N1CCC2(COCc3cnc(N4CCOCC4)nc32)C1 (stereo unspecified)	-82.1
CCCOC(=O)N1CCn2nc(-c3nc4ccccc4n3C)cc2C1	10.6
CCCc1cc(CNC2CCN(c3cc(C(C)C)nc(C)n3)CC2)on1	-13.6
COc1cc(F)ccc1-c1cnc(N)cn1	-11.4
CCC[C@H]1CN(CCS(C)(=O)=O)C[C@@H]1NC(=O)c1ccn(C)n1	5.83
CCc1ccc(C2CC(=O)Nc3cc(OC)c(NS(C)(=O)=O)cc32)o1 (stereo unspecified)	3.25
O=C(NCCN1CCOCC1)c1ccc(-c2ccc(F)cc2)nc1O	2.25
CCOC(=O)c1sc2ccsc2c1CNC(=O)CCOC	-16.7
CCc1noc(C(C)N2CCN(Cc3noc(C)n3)CC2)n1 (stereo unspecified)	-4.48
Cc1cnn(CC2CCCN2CCc2nc3ccccc3c(=O)[nH]2)c1 (stereo unspecified)	-5.79
CC(C)(C)c1nc(CN2CCCC(Cn3cncn3)C2)cs1 (stereo unspecified)	-4.54
COc1cc(C)c(S(=O)(=O)NCc2cccnc2N(C)C)c(C)c1	12.2
CN1CCC2(COCCN(Cc3ccc4c(c3)OCO4)C2)C1 (stereo unspecified)	-2.05
Cn1nc(COc2cccnc2)c2c1CCN(CC1CC1)C2	-97.8
O=C(NCc1cncc2c1CCN(C1CCOCC1)C2)c1ccco1	-0.758
CC(C)n1nc(CN(C)C)c2c1CN(C(=O)CC1CC1)CC2	-6.72
CCc1ncc(C(=O)N2CC[C@H]3CC[C@@H](C2)N3C)cn1	-7.09
